The values below come from ChEMBL document CHEMBL1122066, “Arylhydroxamic acid N,O-acyltransferase substrates. Acetyl transfer and electrophile generating activity of N-hydroxy-N-(4-alkyl-, 4-alkenyl-, and 4-cyclohexylphenyl)acetamides” (J Med Chem, 1982).

Each structure is given as a SMILES string.

The subject of assay [1] is arylhydroxamic acid N,O-acyltransferase (Mesocricetus auratus). The assay is described as follows: Tested for its arylhydroxamic acid N,O-Acyltransferase (AHAT) catalyzed transacetylation of aminoazobenzene with partially purified hepatic enzyme in hamster. Also on record: Rate: unit not given here.
The species named for assay [2] is Rattus norvegicus. The assay is described as follows: Tested for its arylhydroxamic acid N,O-Acyltransferase (AHAT) catalyzed transacetylation of aminoazobenzene with partially purified hepatic enzyme in rat. It counts as functional. The method, boiled down: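 Rat liver AHAT came from 105000g cytosol, partially purified 2- to 3-fold by ammonium sulfate. It was assayed at 1.0 mg/mL protein in pH 7.0 pyrophosphate/1 mM DTT/KCl with hydroxamic acid (1.0 mM) and AAB (0.15 mM) for 5 min at 37 °C in air. The reaction was stopped with TCA/EtOH and read at 497 nm, with a heat-denatured enzyme control. Rates are mean ± SE, N = 3–4, run in triplicate.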

The test system of assay [3] is Cricetinae gen. sp. The assay is described as follows: Aminoazobenzene transacetylation inhibition by partially purified hepatic enzyme using N-ethyl maleimide as inhibitor (1.0 mM) in hamster. It counts as functional. The note with it: Cricetulus griseus. The method, boiled down:
(§1)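 Rat or hamster liver cytosol (105000g supernatant), partially purified by ammonium sulfate fractionation, was incubated 5 min with the sulfhydryl reagent (1.0 mM). AAB transacetylation was then run in pH 7.0 pyrophosphate/1 mM DTT at 37 °C with hydroxamic acid donor (1.0 mM final) and AAB (0.15 mM final). It was stopped with TCA/EtOH and read at 497 nm. Values are % inhibition, means of 2–3 triplicate experiments.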

The species entered for assay [4] is Rattus norvegicus. In words: Aminoazobenzene transacetylation inhibition by partially purified hepatic enzyme using iodo acetamide as inhibitor (1.0 mM) in rat. The class given is functional. Put shortly:
as §1

Assay [5] is filed under the species Rattus norvegicus. In words: Aminoazobenzene transacetylation inhibition by partially purified hepatic enzyme using N-ethyl maleimide as inhibitor (1.0 mM) in rat. The class given is functional. The method, boiled down:
as §1

For assay [6], the system named is Cricetinae gen. sp. The assay is described as follows: Aminoazobenzene transacetylation inhibition by partially purified hepatic enzyme using 4-chloro mercuri benzenesulfonate as inhibitor (1.0 mM) in hamster. The class given is functional. Conditions: Cricetulus griseus. The method, boiled down: as §1
Assay [7] concerns arylhydroxamic acid N,O-acyltransferase (Mesocricetus auratus). In words: Tested for its arylhydroxamic acid N,O-Acyltransferase (AHAT) catalyzed transacetylation of aminoazobenzene with hamster hepatic enzyme after dialysis.
The species named for assay [8] is Rattus norvegicus. The assay is described as follows: Aminoazobenzene transacetylation inhibition by partially purified hepatic enzyme using 4-chloro mercuri benzenesulfonate as inhibitor (1.0 mM) in rat. The class given is functional. The method, boiled down: as §1
Assay [9] relates to arylhydroxamic acid N,O-acyltransferase (Mesocricetus auratus). In words: Tested for its arylhydroxamic acid N,O-Acyltransferase (AHAT) catalyzed transacetylation of aminoazobenzene with hamster hepatic enzyme before dialysis.
Assay [10] relates to Cricetinae gen. sp. The assay is described as follows: Aminoazobenzene transacetylation inhibition by partially purified hepatic enzyme using iodo acetamide as inhibitor (1.0 mM) in hamster. Conditions: at 1 mM.
The species named for another assay is Cricetulus griseus. The assay is described as follows: Tested for its arylhydroxamic acid N,O-Acyltransferase (AHAT) catalyzed transacetylation of aminoazobenzene with hamster hepatic enzyme after dialysis. The class given is functional. The method, boiled down: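 Hamster enzyme (partially purified by ammonium sulfate) was preincubated 20 min at 37 °C in air with the hydroxamic acid; controls had ethanol only. It was then dialyzed 6 h at 4 °C against N2-sparged pH 7.0 pyrophosphate/1 mM DTT/2% EtOH with three buffer changes. Portions taken before and after dialysis were assayed with AAB plus the same hydroxamic acid for 5 or 8 min, read at 497 nm. Rates are nmol/mg/min, mean of two triplicate experiments.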

For assay [11], the system named is Cricetinae gen. sp. The assay is described as follows: Aminoazobenzene transacetylation inhibition by partially purified hepatic enzyme using iodo acetamide as inhibitor (1.0 mM) in hamster. The class given is functional. Conditions: Cricetulus griseus. The method, boiled down: as §1

On to `CCCCCc1ccc(N(O)C(C)=O)cc1`, for which the results for the Rate (in assay [1]; in the assay filed under Rattus norvegicus [2]) were 13.8 and 5.2 nmol/min/mg, respectively.
Consider `CC(=O)N(O)c1ccccc1`, for which the results for the Rate (in assay [1]; in the assay listed under Rattus norvegicus [2]) were 0.6 and 0.2 nmol/min/mg, respectively.
For `CCCc1ccc(N(O)C(C)=O)cc1` the same measures were 5.3 and 3.1 nmol/min/mg.
As to `CC(=O)N(O)c1ccc(C)cc1`, the figures for the Rate (in assay [1]; in the assay listed under Rattus norvegicus [2]) were 2.1 and 1.1 nmol/min/mg, respectively.
`CCCCc1ccc(N(O)C(C)=O)cc1`: the figures for the Rate (in assay [1]; in the assay listed under Rattus norvegicus [2]) were 8.8 and 4.7 nmol/min/mg, respectively.
Consider `CC(=O)N(O)c1ccc(C2CCCCC2)cc1`, for which the inhibition in the assay on Cricetinae gen. sp. [3] (at 1 mM) turned out to be 96%; in the assay filed under Rattus norvegicus [4] (at 1 mM), 99%; in the assay listed under Rattus norvegicus [5] (at 1 mM) it was 100%; with Cricetinae gen. sp. [6] (at 1 mM), 100%; in the assay listed under Rattus norvegicus [8] (at 1 mM), 100%; with Cricetinae gen. sp. [10], 100%. The Rate (mg of protein) in assay [1] amounted to 9.4; in [7], 1.7; in assay [9] it was 3.2. The compound also yielded a Rate in the assay filed under Rattus norvegicus [2] of 4.7 nmol/min/mg.
For `CC(=O)N(O)c1ccc(C=C(C)C)cc1`, the Rate in assay [1] was determined as 13.1; in the assay filed under Rattus norvegicus [2], 5.7 nmol/min/mg.
Take `CC(=O)N(O)c1ccc(-c2ccccc2)cc1`: the Rate (mg of protein) was 6.9 in the assay filed under Cricetulus griseus and 6.3 in assay [9]. Further, the inhibition amounted to 100% in the assay on Cricetinae gen. sp. [3]; 95% in the assay listed under Rattus norvegicus [4]; 92% in the assay listed under Rattus norvegicus [5]; 100% with Cricetinae gen. sp. [11]; 100% in the assay with Cricetinae gen. sp. [6]; 100% in the assay filed under Rattus norvegicus [8]. Further, the Rate was found to be 22.4 in [1] and 5.8 nmol/min/mg in the assay filed under Rattus norvegicus [2].
As to `C=Cc1ccc(N(O)C(C)=O)cc1`, the Rate in assay [1] came out at 6.6; in the assay filed under Rattus norvegicus [2] it was 3.3 nmol/min/mg.
Turning to `C/C=C/c1ccc(N(O)C(C)=O)cc1`, the figures for the Rate (in assay [1]; in the assay filed under Rattus norvegicus [2]) were 13 and 5.9 nmol/min/mg, respectively.
Take `CCc1ccc(N(O)C(C)=O)cc1`: the Rate in [1] is 3.5; in the assay filed under Rattus norvegicus [2], 2.1 nmol/min/mg.

The inhibition is the share of the control response that was lost under treatment.
